Drawing on ChEMBL document CHEMBL5126677, “Covalent Modification of the JH2 Domain of Janus Kinase 2” (ACS Med Chem Lett, 2022), this text covers Kd and Selectivity ratio for six compounds.

Assay [1] addresses T1, Tyrosine-protein kinase JAK2 (Homo sapiens, UniProt O60674). Put plainly: Binding affinity to wild type JAK2 JH2 (unknown origin) expressed in baculovirus infected Sf9 insect cells incubated for 30 mins by competitive fluorescence polarization assay. The method, boiled down:
(§1)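 JAK2 JH2 domain Kd from a competitive fluorescence polarization tracer-displacement assay, with readings after 30 min and after 20 h incubation. The negative control was tracer in buffer. The positive control used enough protein to bind all tracer, at the same protein concentration used across the assays.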

The target of assay [2] is T1, Tyrosine-protein kinase JAK2. Put plainly: Binding affinity to wild type JAK2 JH2 (unknown origin) expressed in baculovirus infected Sf9 insect cells incubated for 20 hrs by competitive fluorescence polarization assay. The method, boiled down:
as §1

Assay [3] is filed under the species Homo sapiens. Put plainly: Selectivity ratio of Kd for wild type JAK2 JH2 (unknown origin) expressed in baculovirus infected Sf9 insect cells incubated for 30 mins to Kd for wild type JAK2 JH2 (unknown origin) expressed in baculovirus infected Sf9 insect cells incubated for 20 hrs.
The species entered for assay [4] is Homo sapiens. Put plainly: Selectivity ratio of Kd for wild type JAK2 JH1 (unknown origin) expressed in baculovirus infected Sf9 insect cells incubated for 30 mins to Kd for wild type JAK2 JH2 (unknown origin) expressed in baculovirus infected Sf9 insect cells incubated for 30 mins. The method, boiled down:
(§2)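 Selectivity is the ratio of JH1 Kd to JH2 Kd, both from the same competitive fluorescence polarization assay. JH2 Kd was taken at the 30 min or 20 h incubation. Controls were tracer in buffer (negative) and saturating protein at the common protein concentration (positive).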

The species named for assay [5] is Homo sapiens. Put plainly: Selectivity ratio of Kd for wild type JAK2 JH1 (unknown origin) expressed in baculovirus infected Sf9 insect cells incubated for 30 mins to Kd for wild type JAK2 JH2 (unknown origin) expressed in baculovirus infected Sf9 insect cells incubated for 20 hrs. The method, boiled down: as §2
For assay [6], the target named is T1, Tyrosine-protein kinase JAK2. Put plainly: Binding affinity to wild type JAK2 JH1 (unknown origin) expressed in baculovirus infected Sf9 insect cells incubated for 30 mins by competitive fluorescence polarization assay.

T1 sequence (O60674 whole entry, the tested form may be a part): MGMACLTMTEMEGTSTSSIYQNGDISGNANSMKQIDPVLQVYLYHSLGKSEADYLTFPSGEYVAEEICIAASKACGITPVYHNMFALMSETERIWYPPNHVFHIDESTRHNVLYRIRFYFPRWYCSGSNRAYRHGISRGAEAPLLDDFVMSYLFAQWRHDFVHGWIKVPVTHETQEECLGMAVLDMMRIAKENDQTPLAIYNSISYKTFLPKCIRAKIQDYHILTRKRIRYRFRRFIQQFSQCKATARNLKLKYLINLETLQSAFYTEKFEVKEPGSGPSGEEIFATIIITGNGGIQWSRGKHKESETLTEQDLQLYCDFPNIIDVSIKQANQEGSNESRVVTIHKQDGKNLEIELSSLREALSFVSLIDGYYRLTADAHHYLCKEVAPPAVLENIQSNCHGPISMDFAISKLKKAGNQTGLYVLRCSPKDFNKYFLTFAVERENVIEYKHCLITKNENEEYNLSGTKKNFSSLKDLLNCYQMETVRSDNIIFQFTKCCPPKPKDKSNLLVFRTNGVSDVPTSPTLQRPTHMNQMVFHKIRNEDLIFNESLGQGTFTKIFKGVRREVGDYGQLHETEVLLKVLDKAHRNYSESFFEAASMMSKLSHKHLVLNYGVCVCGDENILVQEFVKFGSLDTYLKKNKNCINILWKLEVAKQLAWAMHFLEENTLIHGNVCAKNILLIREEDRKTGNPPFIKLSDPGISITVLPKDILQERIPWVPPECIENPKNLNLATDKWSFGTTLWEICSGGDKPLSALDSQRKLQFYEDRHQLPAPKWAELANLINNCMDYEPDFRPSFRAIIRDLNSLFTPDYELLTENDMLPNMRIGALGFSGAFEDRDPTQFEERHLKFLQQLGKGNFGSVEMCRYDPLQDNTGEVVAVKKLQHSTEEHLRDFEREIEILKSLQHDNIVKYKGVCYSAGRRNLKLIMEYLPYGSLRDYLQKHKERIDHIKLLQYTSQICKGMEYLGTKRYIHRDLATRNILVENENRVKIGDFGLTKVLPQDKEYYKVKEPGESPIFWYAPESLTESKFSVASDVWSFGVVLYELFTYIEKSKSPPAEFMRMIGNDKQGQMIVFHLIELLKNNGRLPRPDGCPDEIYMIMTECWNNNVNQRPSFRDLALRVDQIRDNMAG

Broadly, the Kd is the equilibrium constant for the complex coming apart. As for `C/C=C/C(=O)NCCc1ccc(F)c(C(=O)n2nc(Nc3ccc(C(=O)NC)cc3)nc2N)c1F`, the Kd in assay [1] turned out to be 578 nM; in assay [2], 565 nM. Further, the Selectivity ratio in the assay listed under Homo sapiens [3] turned out to be 1.
Turning to `C=CC(=O)NCCc1ccc(F)c(C(=O)n2nc(Nc3ccc(C(=O)NC)cc3)nc2N)c1F`, the Kd came to 556 nM in assay [1], 110 nM in assay [2] and 1280 nM in assay [6]. Moreover, the Selectivity ratio in the assay filed under Homo sapiens [4] is 2.3; in the assay filed under Homo sapiens [5] it was 11.6; in the assay listed under Homo sapiens [3], 5.1.
In the case of `C=CC(=O)NCCc1cc(F)c(C(=O)n2nc(Nc3ccc(C(=O)NC)cc3)nc2N)c(F)c1`, the Kd in assay [1] is 242 nM; in assay [2], 75 nM; in assay [6], 830 nM. Further, the values for the Selectivity ratio in the assay filed under Homo sapiens [4], in the assay listed under Homo sapiens [5] and in the assay listed under Homo sapiens [3] were 3.4, 11.1 and 3.2, respectively.
For the compound `CNC(=O)c1ccc(Nc2nc(N)n(C(=O)c3c(F)cccc3F)n2)cc1`, the Kd stood at 171 nM in assay [1] and 263 nM in assay [2]. Also, the Selectivity ratio in the assay filed under Homo sapiens [3] turned out to be 0.65.
Take `C=CC(=O)NCCOc1ccc(F)c(C(=O)n2nc(Nc3ccc(C(=O)NC)cc3)nc2N)c1F`: the Kd in assay [1] stood at 617 nM; in assay [2], 154 nM; in assay [6] it was 4370 nM. Besides, the Selectivity ratio worked out at 7.1 in the assay listed under Homo sapiens [4], 28.4 in the assay filed under Homo sapiens [5] and 4 in the assay filed under Homo sapiens [3].
In the case of `C=CC(=O)NCc1ccc(F)c(C(=O)n2nc(Nc3ccc(C(=O)NC)cc3)nc2N)c1F`, the values for the Kd in assay [1] and in assay [2] were 1250 nM and 800 nM, respectively. In addition, in the assay filed under Homo sapiens [3], the Selectivity ratio amounted to 1.6.
